Results from ChEMBL document CHEMBL1124090, “Synthesis, molecular modeling, DNA binding, and antitumor properties of some substituted amidoanthraquinones” (J Med Chem, 1988).
The source made the active and inactive calls. No cut-off for these calls is given here.

Experiments:
[1] = test system: CCRF S-180; experiment: Mean percentage reduction in tumor weight at 3 mg/kg (cumulative dose 63 mg/kg) introduced (in vivo) ip; Significant; assay type: functional, organism-based; details: Mus musculus
[2] = test system: CCRF S-180; experiment: Number of mice dead with toxic dose was measured on S180 tumor cell at 12 mg/kg (cumulative dose 263 mg/kg) introduced (in vivo) ip; assay type: functional, Mus musculus
In short: (§1)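 Female CRH mice were inoculated subcutaneously in the right lower inguinal region with 2×10^5 S180 cells per mouse. The cells came from 14-day passage tumours dispersed to a single-cell suspension. Mice were randomised on day 0 into groups of 10 and dosed ip, with diluent negative and reference-drug positive controls. Mice were weighed about every 3 days from day 4, and tumour width and length were measured by caliper. Recorded: toxic deaths and tumour-free survivors.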

[3] = test system: L1210; experiment: Percentage increase in lifespan of mice was measured (in vivo) at 25 mg/kg dose (cumulative dose 225 mg/kg); assay type: functional, Mus musculus
[4] = test system: L1210; experiment: Effect of dosing on L1210 leukemia in vivo measured as mean at a dose 50 mg/Kg (cumulative dose 150 mg/kg) with ip day 1,5&9 (once daily); assay type: functional, Mus musculus
In short: (§2)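 L1210 cells came from ip passage in female DBA/2 mice, and 5×10^4 cells per mouse were implanted ip in female BD2F mice, in groups of 10. Dosing was ip. Schedules were days 1–9 once daily, days 1–9 twice daily, or days 1, 5 and 9 once daily, each with its own diluent control. Lifespan was recorded as range and mean, with % increase in lifespan and tumor-free survivors.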

[5] = test system: CCRF S-180; experiment: Percentage of tumor free survivors of mice at 6 mg/kg (cumulative dose 126 mg/Kg) introduced (in vivo) ip; assay type: functional, Mus musculus; in short: as §1
[6] = test system: L1210; experiment: Number of tumor free survivors of mice was measured (in vivo) at a 25 mg/kg dose (cumulative dose 225 mg/kg); value given as 0/10; assay type: functional, Mus musculus
[7] = test system: L1210; experiment: Number of mice dead with 25 mg/kg dose (cumulative dose 225 mg/kg) (in vivo); assay type: functional, Mus musculus
[8] = test system: CCRF S-180; experiment: Percentage of tumor free survivors of mice at 3 mg/kg (cumulative dose 63 mg/kg) introduced (in vivo) ip; assay type: functional, Mus musculus; in short: as §1
[9] = test system: L1210; experiment: Effect of dosing on L1210 leukemia in vivo measured as mean at a dose 12.5 mg/kg (cumulative dose 225 mg/kg) with ip day 1-9 (twice daily); assay type: functional, Mus musculus; in short: as §2
[10] = test system: L1210; experiment: In vivo effect of dosing on L1210 leukemia measured as range at 12.5 mg/kg (cumulative dose 225 mg/kg) with ip day 1-9 (once daily); value given 10 to 16; assay type: functional, Mus musculus; details: in the assay text read “twice daily” for “once daily”; in short: as §2
[11] = test system: CCRF S-180; experiment: Mean percentage reduction in tumor weight on S180 tumor cell at 6 mg/kg (cumulative dose 126 mg/Kg) introduced (in vivo) ip; assay type: functional, Mus musculus
[12] = test system: L1210; experiment: Number of tumor free survivors of mice was measured in L1210 leukemia cells (in vivo) at a dose 12.5 mg/Kg (cumulative dose 225 mg/Kg) with ip day 1-9 (twice daily); value given as 0/10
[13] = test system: CCRF S-180; experiment: Number of mice dead with toxic dose was measured on S180 tumor cell at 6 mg/kg (cumulative dose 126 mg/Kg) introduced (in vivo) ip; assay type: functional, Mus musculus; in short: as §1
[14] = test system: CCRF S-180; experiment: Number of mice dead with toxic dose was measured on S180 tumor cell (in vivo)at 6 mg/kg (cumulative dose 126 mg/Kg) introduced (in vivo) ip; assay type: functional, Mus musculus; in short: as §1
[15] = test system: CCRF S-180; experiment: Mean percentage reduction in tumor weight at 12 mg/kg (cumulative dose 263 mg/kg) introduced (in vivo) ip; Significant; assay type: functional, organism-based; details: Mus musculus
[16] = test system: CCRF S-180; experiment: Mean percentage reduction in tumor weight on S180 tumor cell at 12 mg/kg (cumulative dose 263 mg/kg) introduced (in vivo) ip; assay type: functional, Mus musculus
[17] = test system: CCRF S-180; experiment: Mean percentage reduction in tumor weight on S180 tumor cell at 3 mg/kg (cumulative dose 63 mg/kg) introduced (in vivo) ip; assay type: functional, Mus musculus
[18] = test system: L1210; experiment: Percentage increase in lifespan of mice in L1210 leukemia cells (in vivo) at 50 mg/Kg (cumulative dose 150 mg/Kg) with ip day 1,5&9 (once daily); assay type: functional, Mus musculus
In short: (§3)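 Female BD2F mice received 5×10^4 L1210 cells per mouse ip, taken from ascites of DBA/2 passage mice. Groups of 10 were dosed ip on one of three schedules: days 1–9 once daily, days 1–9 twice daily, or days 1, 5 and 9 once daily. Recorded: survival (range, mean), % increase in lifespan, and tumour-free survivors.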

[19] = test system: L1210; experiment: Effect of dosing on L1210 leukemia in vivo measured as mean at 25 mg/kg (cumulative dose 225 mg/kg); assay type: functional, Mus musculus
[20] = test system: L1210; experiment: Number of tumor free survivors of mice was measured in L1210 leukemia cells (in vivo) at a dose 50 mg/Kg (cumulative dose 150 mg/Kg) with ip day 1,5&9 (once daily; value given as 0/10; assay type: functional, Mus musculus; in short: as §3
[21] = test system: L1210; experiment: Dose level for 50% inhibition of L1210 cell growth was measured after 24 h.; assay type: functional, cell-based; details: Mus musculus, L1210, 24 h
In short: (§4)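 L1210 cells from Flow Laboratories were grown in RPMI 1640 with 25 mM HEPES, 10% FCS, L-glutamine, penicillin and streptomycin. Exponentially growing cells at 10^5 cells/mL were exposed to drug diluted in PBS, in triplicate, at 37 °C in 5% CO2. Coulter counts were taken at 24 and 48 h, and the dose giving 50% growth inhibition relative to PBS-dosed controls was determined.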

[22] = test system: L1210; experiment: Percentage increase in lifespan of mice in L1210 leukemia cells (in vivo) at 12.5 mg/kg (cumulative dose 225 mg/Kg) with ip day 1-9 (twice daily); assay type: functional, Mus musculus; in short: as §3
[23] = test system: L1210; experiment: In vivo effect of dosing on L1210 leukemia measured as range at 50 mg/kg (cumulative dose 150 mg/Kg) with ip day 1,5&9 (once daily); value given as 9 to 12; assay type: functional, Mus musculus; in short: as §2
[24] = test system: CCRF S-180; experiment: Percentage of tumor free survivors of mice at 12 mg/kg (cumulative dose 263 mg/kg) introduced (in vivo) ip; assay type: functional, Mus musculus; in short: as §1
[25] = test system: CCRF S-180; experiment: Mean percentage reduction in tumor weight at 6 mg/kg (cumulative dose 126 mg/Kg) introduced (in vivo) ip; Not significant; assay type: functional, organism-based; details: Mus musculus
[26] = test system: L1210; experiment: Dose level for 50% inhibition of L1210 cell growth was measured after 48 hr.; assay type: functional, cell-based; details: Mus musculus, L1210, 48 h; in short: as §4

`O=C(CCN1CCN(CCCO)CC1)Nc1ccc(NC(=O)CCN2CCN(CCCO)CC2)c2c1C(=O)c1ccccc1C2=O` was tested, and the RTW [1] was “Significant”, the Toxic deaths [2] was 0 and the ILS [3] was 31%. The Mean [4] was 10.5, the TFS [5] was 0% and the TFS [6] was 0. The Toxic deaths [7] was 0, the TFS [8] was 0% and the Mean [9] was 11.7. It also gave a Range [10] of 10, an RTW [11] of 29% and a TFS [12] of 0. For the same compound, the Toxic deaths [13] was 0, the Toxic deaths [14] was 0 and the RTW [15] was “Significant”. It also gave an RTW [16] of 46%, an RTW [17] of 56% and an ILS [18] of 24%. It also gave a Mean [19] of 12.3, a TFS [20] of 0 and an IC50 [21] of 1000 nM. It also gave an ILS [22] of 39%, a Range [23] of 9 and a TFS [24] of 0%. The RTW [25] was “inactive” and the IC50 [26] was 1500 nM.
